ChEMBL document CHEMBL3120116, “Toward synthesis of third-generation spin-labeled podophyllotoxin derivatives using isocyanide multicomponent reactions” (Eur J Med Chem, 2014)
pIC50: −log10 of the molar value.

tested on: not listed separately; experiment: Cytotoxicity against human KBVIN cells after 72 hrs by SRB assay; format: functional, cell-based; conditions: Homo sapiens, KBVIN, 72 h
Procedure, shortened: (§1)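 Cells seeded at 3–5 × 10^3 per well in RPMI-1640 with 10% FBS containing graded sample concentrations, exposed 72 h. Attached cells fixed with cold 50% trichloroacetic acid 30 min, stained with 0.04% SRB 30 min, bound dye dissolved in 10 mM Tris-base, absorbance read at 515 nm. Triplicate experiments; IC50 reported. KBvin is a vincristine-selected MDR KB subline.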

| SMILES | pIC50 |
| --- | --- |
| COc1cc([C@@H]2c3cc4c(cc3[C@@H](O[C@@H]3O[C@@H]5CO[C@@H](C)O[C@H]5[C@H](O)[C@H]3O)[C@H]3COC(=O)[C@H]23)OCO4)cc(OC)c1O [ETOPOSIDE] | < 4.70 |

same assay, conditions: kbvin

| SMILES | pIC50 |
| --- | --- |
| CCCN(C(=O)C1=CC(C)(C)N([O])C1(C)C)C(C)(C)C(=O)N[C@@H]1c2cc3c(cc2[C@@H](c2cc(OC)c(OC)c(OC)c2)[C@H]2C(=O)OC[C@@H]21)OCO3 | < 4.70 |
| CCCN(C(=O)C1=CC(C)(C)N([O])C1(C)C)C(C(=O)N[C@@H]1c2cc3c(cc2[C@@H](c2cc(OC)c(OC)c(OC)c2)[C@H]2C(=O)OC[C@@H]21)OCO3)c1ccc(OC)cc1 (stereo partly specified) | < 4.70 |
| CCCC(C(=O)N[C@@H]1c2cc3c(cc2[C@@H](c2cc(OC)c(OC)c(OC)c2)[C@H]2C(=O)OC[C@@H]21)OCO3)N(CCC)C(=O)C1CC(C)(C)N([O])C(C)(C)C1 (stereo partly specified) | < 4.70 |
| COc1cc([C@@H]2c3cc4c(cc3[C@@H](NC(=O)C(OC(=O)C3=CC(C)(C)N([O])C3(C)C)c3ccc5c(c3)OCO5)[C@H]3COC(=O)[C@H]23)OCO4)cc(OC)c1OC (stereo partly specified) | 5.69 |
| COc1cc([C@@H]2c3cc4c(cc3[C@@H](NC(=O)C(c3ccccc3)N(C(=O)C3CC(C)(C)N([O])C(C)(C)C3)c3ccccc3)[C@H]3COC(=O)[C@H]23)OCO4)cc(OC)c1OC (stereo partly specified) | 5.19 |
| COc1ccc(C(OC(=O)C2=CC(C)(C)N([O])C2(C)C)C(=O)N[C@@H]2c3cc4c(cc3[C@@H](c3cc(OC)c(OC)c(OC)c3)[C@H]3C(=O)OC[C@@H]32)OCO4)cc1 (stereo partly specified) | 6.14 |
| CCCC(C(=O)N[C@@H]1c2cc3c(cc2[C@@H](c2cc(OC)c(OC)c(OC)c2)[C@H]2C(=O)OC[C@@H]21)OCO3)N(CCC)C(=O)C1=CC(C)(C)N([O])C(C)(C)C1 (stereo partly specified) | < 4.70 |
| CCCN(C(=O)C1=CC(C)(C)N([O])C1(C)C)C1(C(=O)N[C@@H]2c3cc4c(cc3[C@@H](c3cc(OC)c(OC)c(OC)c3)[C@H]3C(=O)OC[C@@H]32)OCO4)CCCCC1 | < 4.70 |
| COc1cc([C@@H]2c3cc4c(cc3[C@@H](NC(=O)C(C)(C)OC(=O)C3=CC(C)(C)N([O])C3(C)C)[C@H]3COC(=O)[C@H]23)OCO4)cc(OC)c1OC | 5.59 |
| COc1cc([C@@H]2c3cc4c(cc3[C@@H](NC(=O)C(OC(=O)C3=CC(C)(C)N([O])C3(C)C)c3ccccc3)[C@H]3COC(=O)[C@H]23)OCO4)cc(OC)c1OC (stereo partly specified) | < 4.70 |

tested on: A549; experiment: Cytotoxicity against human A549 cells after 72 hrs by SRB assay; format: functional, cell-based; conditions: not given; procedure, shortened: as §1

| SMILES | pIC50 |
| --- | --- |
| CCCN(C(=O)C1=CC(C)(C)N([O])C1(C)C)C(C)(C)C(=O)N[C@@H]1c2cc3c(cc2[C@@H](c2cc(OC)c(OC)c(OC)c2)[C@H]2C(=O)OC[C@@H]21)OCO3 | < 4.70 |
| CCCN(C(=O)C1=CC(C)(C)N([O])C1(C)C)C(C(=O)N[C@@H]1c2cc3c(cc2[C@@H](c2cc(OC)c(OC)c(OC)c2)[C@H]2C(=O)OC[C@@H]21)OCO3)c1ccc(OC)cc1 (stereo partly specified) | < 4.70 |
| CCCC(C(=O)N[C@@H]1c2cc3c(cc2[C@@H](c2cc(OC)c(OC)c(OC)c2)[C@H]2C(=O)OC[C@@H]21)OCO3)N(CCC)C(=O)C1CC(C)(C)N([O])C(C)(C)C1 (stereo partly specified) | < 4.70 |
| COc1cc([C@@H]2c3cc4c(cc3[C@@H](NC(=O)C(OC(=O)C3=CC(C)(C)N([O])C3(C)C)c3ccc5c(c3)OCO5)[C@H]3COC(=O)[C@H]23)OCO4)cc(OC)c1OC (stereo partly specified) | 5.84 |
| COc1cc([C@@H]2c3cc4c(cc3[C@@H](NC(=O)C(c3ccccc3)N(C(=O)C3CC(C)(C)N([O])C(C)(C)C3)c3ccccc3)[C@H]3COC(=O)[C@H]23)OCO4)cc(OC)c1OC (stereo partly specified) | 5.21 |
| COc1ccc(C(OC(=O)C2=CC(C)(C)N([O])C2(C)C)C(=O)N[C@@H]2c3cc4c(cc3[C@@H](c3cc(OC)c(OC)c(OC)c3)[C@H]3C(=O)OC[C@@H]32)OCO4)cc1 (stereo partly specified) | 6.12 |
| CCCC(C(=O)N[C@@H]1c2cc3c(cc2[C@@H](c2cc(OC)c(OC)c(OC)c2)[C@H]2C(=O)OC[C@@H]21)OCO3)N(CCC)C(=O)C1=CC(C)(C)N([O])C(C)(C)C1 (stereo partly specified) | < 4.70 |
| CCCN(C(=O)C1=CC(C)(C)N([O])C1(C)C)C1(C(=O)N[C@@H]2c3cc4c(cc3[C@@H](c3cc(OC)c(OC)c(OC)c3)[C@H]3C(=O)OC[C@@H]32)OCO4)CCCCC1 | < 4.70 |
| COc1cc([C@@H]2c3cc4c(cc3[C@@H](NC(=O)C(C)(C)OC(=O)C3=CC(C)(C)N([O])C3(C)C)[C@H]3COC(=O)[C@H]23)OCO4)cc(OC)c1OC | 5.62 |
| COc1cc([C@@H]2c3cc4c(cc3[C@@H](NC(=O)C(OC(=O)C3=CC(C)(C)N([O])C3(C)C)c3ccccc3)[C@H]3COC(=O)[C@H]23)OCO4)cc(OC)c1OC (stereo partly specified) | < 4.70 |

tested on: KB; experiment: Cytotoxicity against human KB cells after 72 hrs by SRB assay; format: functional, cell-based; conditions: not given; procedure, shortened: as §1

| SMILES | pIC50 |
| --- | --- |
| CCCN(C(=O)C1=CC(C)(C)N([O])C1(C)C)C(C)(C)C(=O)N[C@@H]1c2cc3c(cc2[C@@H](c2cc(OC)c(OC)c(OC)c2)[C@H]2C(=O)OC[C@@H]21)OCO3 | < 4.70 |
| CCCN(C(=O)C1=CC(C)(C)N([O])C1(C)C)C(C(=O)N[C@@H]1c2cc3c(cc2[C@@H](c2cc(OC)c(OC)c(OC)c2)[C@H]2C(=O)OC[C@@H]21)OCO3)c1ccc(OC)cc1 (stereo partly specified) | < 4.70 |
| CCCC(C(=O)N[C@@H]1c2cc3c(cc2[C@@H](c2cc(OC)c(OC)c(OC)c2)[C@H]2C(=O)OC[C@@H]21)OCO3)N(CCC)C(=O)C1CC(C)(C)N([O])C(C)(C)C1 (stereo partly specified) | < 4.70 |
| COc1cc([C@@H]2c3cc4c(cc3[C@@H](NC(=O)C(OC(=O)C3=CC(C)(C)N([O])C3(C)C)c3ccc5c(c3)OCO5)[C@H]3COC(=O)[C@H]23)OCO4)cc(OC)c1OC (stereo partly specified) | 5.95 |
| COc1cc([C@@H]2c3cc4c(cc3[C@@H](NC(=O)C(c3ccccc3)N(C(=O)C3CC(C)(C)N([O])C(C)(C)C3)c3ccccc3)[C@H]3COC(=O)[C@H]23)OCO4)cc(OC)c1OC (stereo partly specified) | 5.23 |
| COc1ccc(C(OC(=O)C2=CC(C)(C)N([O])C2(C)C)C(=O)N[C@@H]2c3cc4c(cc3[C@@H](c3cc(OC)c(OC)c(OC)c3)[C@H]3C(=O)OC[C@@H]32)OCO4)cc1 (stereo partly specified) | 6.22 |
| CCCC(C(=O)N[C@@H]1c2cc3c(cc2[C@@H](c2cc(OC)c(OC)c(OC)c2)[C@H]2C(=O)OC[C@@H]21)OCO3)N(CCC)C(=O)C1=CC(C)(C)N([O])C(C)(C)C1 (stereo partly specified) | < 4.70 |
| CCCN(C(=O)C1=CC(C)(C)N([O])C1(C)C)C1(C(=O)N[C@@H]2c3cc4c(cc3[C@@H](c3cc(OC)c(OC)c(OC)c3)[C@H]3C(=O)OC[C@@H]32)OCO4)CCCCC1 | < 4.70 |
| COc1cc([C@@H]2c3cc4c(cc3[C@@H](NC(=O)C(C)(C)OC(=O)C3=CC(C)(C)N([O])C3(C)C)[C@H]3COC(=O)[C@H]23)OCO4)cc(OC)c1OC | 5.63 |
| COc1cc([C@@H]2c3cc4c(cc3[C@@H](NC(=O)C(OC(=O)C3=CC(C)(C)N([O])C3(C)C)c3ccccc3)[C@H]3COC(=O)[C@H]23)OCO4)cc(OC)c1OC (stereo partly specified) | < 4.70 |

tested on: DU-145; experiment: Cytotoxicity against human DU145 cells after 72 hrs by SRB assay; format: functional, cell-based; conditions: not given; procedure, shortened: as §1

| SMILES | pIC50 |
| --- | --- |
| CCCN(C(=O)C1=CC(C)(C)N([O])C1(C)C)C(C)(C)C(=O)N[C@@H]1c2cc3c(cc2[C@@H](c2cc(OC)c(OC)c(OC)c2)[C@H]2C(=O)OC[C@@H]21)OCO3 | < 4.70 |
| CCCN(C(=O)C1=CC(C)(C)N([O])C1(C)C)C(C(=O)N[C@@H]1c2cc3c(cc2[C@@H](c2cc(OC)c(OC)c(OC)c2)[C@H]2C(=O)OC[C@@H]21)OCO3)c1ccc(OC)cc1 (stereo partly specified) | < 4.70 |
| CCCC(C(=O)N[C@@H]1c2cc3c(cc2[C@@H](c2cc(OC)c(OC)c(OC)c2)[C@H]2C(=O)OC[C@@H]21)OCO3)N(CCC)C(=O)C1CC(C)(C)N([O])C(C)(C)C1 (stereo partly specified) | < 4.70 |
| COc1cc([C@@H]2c3cc4c(cc3[C@@H](NC(=O)C(OC(=O)C3=CC(C)(C)N([O])C3(C)C)c3ccc5c(c3)OCO5)[C@H]3COC(=O)[C@H]23)OCO4)cc(OC)c1OC (stereo partly specified) | 5.86 |
| COc1cc([C@@H]2c3cc4c(cc3[C@@H](NC(=O)C(c3ccccc3)N(C(=O)C3CC(C)(C)N([O])C(C)(C)C3)c3ccccc3)[C@H]3COC(=O)[C@H]23)OCO4)cc(OC)c1OC (stereo partly specified) | 5.22 |
| COc1ccc(C(OC(=O)C2=CC(C)(C)N([O])C2(C)C)C(=O)N[C@@H]2c3cc4c(cc3[C@@H](c3cc(OC)c(OC)c(OC)c3)[C@H]3C(=O)OC[C@@H]32)OCO4)cc1 (stereo partly specified) | 6.20 |
| CCCC(C(=O)N[C@@H]1c2cc3c(cc2[C@@H](c2cc(OC)c(OC)c(OC)c2)[C@H]2C(=O)OC[C@@H]21)OCO3)N(CCC)C(=O)C1=CC(C)(C)N([O])C(C)(C)C1 (stereo partly specified) | < 4.70 |
| CCCN(C(=O)C1=CC(C)(C)N([O])C1(C)C)C1(C(=O)N[C@@H]2c3cc4c(cc3[C@@H](c3cc(OC)c(OC)c(OC)c3)[C@H]3C(=O)OC[C@@H]32)OCO4)CCCCC1 | < 4.70 |
| COc1cc([C@@H]2c3cc4c(cc3[C@@H](NC(=O)C(C)(C)OC(=O)C3=CC(C)(C)N([O])C3(C)C)[C@H]3COC(=O)[C@H]23)OCO4)cc(OC)c1OC | 5.62 |
| COc1cc([C@@H]2c3cc4c(cc3[C@@H](NC(=O)C(OC(=O)C3=CC(C)(C)N([O])C3(C)C)c3ccccc3)[C@H]3COC(=O)[C@H]23)OCO4)cc(OC)c1OC (stereo partly specified) | < 4.70 |
